Source: ChEMBL document CHEMBL3297702, “Improving photodynamic inactivation of bacteria in dentistry: highly effective and fast killing of oral key pathogens with novel tooth-colored type-II photosensitizers” (J Med Chem, 2014)
Activity calls are given as the source filed them. The rule behind the calls is not given here.

Key:
[1] = Stability of the compound in D2O at 90 degC after > 10 mins by NMR analysis; type: physicochemical
Enterococcus faecalis = assay: Photodynamic inactivation of Enterococcus faecalis ATCC 29212 assessed as reduction of log10 CFU at 1 to 250 uM preincubated for 10 secs followed by irradiation with 25 j/cm'2 for 20 secs measured after 24 hrs by agar plating method; type: functional, organism-based
Procedure, shortened: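 E. faecalis ATCC 29212, aerobic overnight BHI culture at 37 °C, was harvested at stationary phase and suspended in PBS at 10^7–10^8 bacteria/mL. It was mixed 1:1 with PS to 0–250 µM final, held 10 s, then illuminated (1260 ± 50 mW/cm2) or kept dark. Dilutions were plated on Mueller-Hinton agar, aerobic 37 °C 24 h, CFU counted. Medians of three independent triplicate experiments, referred to untreated controls.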

Streptococcus mutans [2] = assay: Photodynamic inactivation of Streptococcus mutans ATCC 25175 assessed as reduction of log10 CFU at 1 to 250 uM preincubated for 10 secs followed by irradiation with 25 j/cm'2 for 20 secs measured after 48 hrs by agar plating method; type: functional
Streptococcus mutans [3] = assay: Photodynamic inactivation of Streptococcus mutans ATCC 25175 assessed as reduction of log10 CFU at 1 to 250 uM preincubated for 10 secs followed by irradiation with 150 j/cm'2 for 120 secs measured after 48 hrs by agar plating method; type: functional
Actinomyces naeslundii [4] = assay: Photodynamic inactivation of Actinomyces naeslundii T14V assessed as reduction of log10 CFU at 1 to 250 uM preincubated for 10 secs followed by irradiation with 150 j/cm'2 for 120 secs measured after 48 hrs by agar plating method; type: functional, organism-based
Procedure, shortened: (§1)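 A. naeslundii T14V grown overnight at 37 °C, shaken, aerobically in BHI broth. Harvested at stationary phase, resuspended in PBS to 10^7–10^8 bacteria/mL (OD600). Mixed 1:1 with PS (final 0–250 µM) or water, 10 s incubation, then blue photopolymerizer light (1260 ± 50 mW/cm2) or dark. Tenfold dilutions plated on blood agar, aerobic 37 °C 48 h, CFU counted; medians of three independent experiments in triplicate.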

[5] = test system: Aggregatibacter actinomycetemcomitans; assay: Photodynamic inactivation of Aggregatibacter actinomycetemcomitans ATCC 43718 assessed as reduction of log10 CFU at 1 to 250 uM incubated prior to irradiation with 150 j/cm'2 for 120 secs measured after 48 hrs by agar plating method; type: functional; settings: Y4
Procedure, shortened: (§2)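 A. actinomycetemcomitans ATCC 43718 cultured overnight in BHI broth under anaerobic conditions, 37 °C with shaking. Stationary-phase cells were spun down, taken up in PBS to 10^7–10^8/mL, and combined 1:1 with PS (final 0–250 µM) or water. After 10 s they were irradiated at 1260 ± 50 mW/cm2 or kept dark. Serial dilutions went onto BHI agar, incubated anaerobically at 37 °C for 48 h, and CFU were scored. Results are medians from 3 experiments × triplicate versus untreated controls.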

[6] = test system: Aggregatibacter actinomycetemcomitans; assay: Photodynamic inactivation of Aggregatibacter actinomycetemcomitans ATCC 43718 assessed as reduction of log10 CFU at 1 uM incubated prior to irradiation with 150 j/cm'2 for 120 secs measured after 48 hrs by agar plating method relative to control; type: functional, Y4; procedure, shortened: as §2
Streptococcus mutans [7] = assay: Photodynamic inactivation of Streptococcus mutans ATCC 25175 assessed as reduction of log10 CFU at 1 uM incubated prior to irradiation with 25 j/cm'2 for 20 secs measured after 48 hrs by agar plating method (reference value: <1 no unit); type: functional
Streptococcus mutans [8] = assay: Photodynamic inactivation of Streptococcus mutans ATCC 25175 assessed as reduction of log10 CFU at 1 uM incubated prior to irradiation with 150 j/cm'2 for 120 secs measured after 48 hrs by agar plating method (reference value: <1 no unit); type: functional
Streptococcus mutans [9] = assay: Photodynamic inactivation of Streptococcus mutans ATCC 25175 assessed as reduction of log10 CFU at 5 uM incubated prior to irradiation with 50 j/cm'2 for 40 secs measured after 48 hrs by agar plating method (reference value: <1 no unit); type: functional
Streptococcus mutans [10] = assay: Photodynamic inactivation of Streptococcus mutans ATCC 25175 assessed as reduction of log10 CFU at 5 uM incubated prior to irradiation with 150 j/cm'2 for 120 secs measured after 48 hrs by agar plating method (reference value: <1 no unit); type: functional
Streptococcus mutans [11] = assay: Photodynamic inactivation of Streptococcus mutans ATCC 25175 assessed as reduction of log10 CFU at 10 uM incubated prior to irradiation with 25 j/cm'2 for 20 secs measured after 48 hrs by agar plating method (reference value: <1 no unit); type: functional
Streptococcus mutans [12] = assay: Photodynamic inactivation of Streptococcus mutans ATCC 25175 assessed as reduction of log10 CFU at 10 uM incubated prior to irradiation with 50 j/cm'2 for 40 secs measured after 48 hrs by agar plating method (reference value: <1 no unit); type: functional
Actinomyces naeslundii [13] = assay: Photodynamic inactivation of Actinomyces naeslundii T14V assessed as reduction of log10 CFU at 5 uM incubated prior to irradiation with 150 j/cm'2 for 120 secs measured after 48 hrs by agar plating method (reference value: <1 no unit); type: functional; procedure, shortened: as §1
Actinomyces naeslundii [14] = assay: Photodynamic inactivation of Actinomyces naeslundii T14V assessed as reduction of log10 CFU at 10 uM incubated prior to irradiation with 25 j/cm'2 for 20 secs measured after 48 hrs by agar plating method (reference value: <1 no unit); type: functional; procedure, shortened: as §1
Actinomyces naeslundii [15] = assay: Photodynamic inactivation of Actinomyces naeslundii T14V assessed as reduction of log10 CFU at 10 uM incubated prior to irradiation with 50 j/cm'2 for 40 secs measured after 48 hrs by agar plating method (reference value: <1 no unit); type: functional; procedure, shortened: as §1
[16] = test system: Aggregatibacter actinomycetemcomitans; assay: Photodynamic inactivation of Aggregatibacter actinomycetemcomitans ATCC 43718 assessed as reduction of log10 CFU at 1 uM incubated prior to irradiation with 25 j/cm'2 for 20 secs measured after 48 hrs by agar plating method relative to control; type: functional, Y4; procedure, shortened: as §2
[17] = test system: Aggregatibacter actinomycetemcomitans; assay: Photodynamic inactivation of Aggregatibacter actinomycetemcomitans ATCC 43718 assessed as reduction of log10 CFU at 10 uM incubated prior to irradiation with 25 j/cm'2 for 20 secs measured after 48 hrs by agar plating method relative to control; type: functional, Y4; procedure, shortened: as §2
[18] = test system: Aggregatibacter actinomycetemcomitans; assay: Photodynamic inactivation of Aggregatibacter actinomycetemcomitans ATCC 43718 assessed as reduction of log10 CFU at 10 uM incubated prior to irradiation with 50 j/cm'2 for 40 secs measured after 48 hrs by agar plating method (reference value: <1 no unit); type: functional, Y4; procedure, shortened: as §2
[19] = test system: Aggregatibacter actinomycetemcomitans; assay: Photodynamic inactivation of Aggregatibacter actinomycetemcomitans ATCC 43718 assessed as reduction of log10 CFU at 100 uM incubated prior to irradiation with 25 j/cm'2 for 20 secs measured after 48 hrs by agar plating method relative to control; type: functional, Y4; procedure, shortened: as §2
[20] = test system: Aggregatibacter actinomycetemcomitans; assay: Photodynamic inactivation of Aggregatibacter actinomycetemcomitans ATCC 43718 assessed as reduction of log10 CFU at 100 uM incubated prior to irradiation with 50 j/cm'2 for 40 secs measured after 48 hrs by agar plating method (reference value: <1 no unit); type: functional, Y4; procedure, shortened: as §2

In the case of `C[N+](C)(C)CC1=Cc2cccc3cccc(c23)C1=O.[Cl-]`, the Stability [1] is reported as “Stable”, the Activity (Enterococcus faecalis) is reported as “Active” and the Activity (Streptococcus mutans [2]) is reported as “Active”. The Activity (Streptococcus mutans [3]) was “Active”, the Activity (Actinomyces naeslundii [4]) was “Active” and the Activity [5] was “Active”.
`C[N+](C)(CCO)CC1=Cc2cccc3cccc(c23)C1=O.[Cl-]` showed a log10cfu [6] of over 6, a log10cfu (Streptococcus mutans [7]) of under 1 and a log10cfu (Streptococcus mutans [8]) of under 1. The log10cfu (Streptococcus mutans [9]) was under 1, the log10cfu (Streptococcus mutans [10]) was under 3 and the log10cfu (Streptococcus mutans [11]) was under 1. It also gave a log10cfu (Streptococcus mutans [12]) of under 3, a log10cfu (Actinomyces naeslundii [13]) of under 5 and a log10cfu (Actinomyces naeslundii [14]) of under 3. For the same compound, the log10cfu (Actinomyces naeslundii [15]) was under 5, the log10cfu [16] was under 1 and the log10cfu [17] was under 3. For the same compound, the log10cfu [18] was under 3, the log10cfu [19] was over 3 and the log10cfu [20] was over 6.
In the case of `O=C1C(C[n+]2ccccc2)=Cc2cccc3cccc1c23.[Cl-]`, the log10cfu [6] is reported as over 6, the Stability [1] is reported as “Stable” and the Activity (Enterococcus faecalis) is reported as “Active”. For the same compound, the Activity (Streptococcus mutans [2]) was “Active”, the Activity (Streptococcus mutans [3]) was “Active” and the Activity (Actinomyces naeslundii [4]) was “Active”. For the same compound, the Activity [5] was “Active”, the log10cfu (Streptococcus mutans [7]) was under 1 and the log10cfu (Streptococcus mutans [8]) was under 3. It also gave a log10cfu (Streptococcus mutans [9]) of under 3, a log10cfu (Streptococcus mutans [10]) of over 6 and a log10cfu (Streptococcus mutans [11]) of under 3. It also gave a log10cfu (Streptococcus mutans [12]) of over 6, a log10cfu (Actinomyces naeslundii [13]) of over 5 and a log10cfu (Actinomyces naeslundii [14]) of over 5. For the same compound, the log10cfu (Actinomyces naeslundii [15]) was over 5, the log10cfu [16] was under 3 and the log10cfu [17] was over 6. For the same compound, the log10cfu [18] was over 6, the log10cfu [19] was over 6 and the log10cfu [20] was over 6.
